According to ChEMBL document CHEMBL1124384, “Deaminoteicoplanin and its derivatives. Synthesis, antibacterial activity, and binding strength to Ac-D-Ala-D-Ala” (J Med Chem, 1989):
Converted amounts (≈) assume the structure as drawn.

Assays:
[1] = tested on: Enterococcus faecalis; assay: Minimal inhibitory concentration of compound against Streptococcus faecalis AACC7080; format: functional
Procedure, shortened: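 For S. faecalis, 2-fold dilution MIC in a microtiter system using Iso-sensitest broth and a final inoculum of about 10⁴ cfu/mL. Incubation was 18–24 h at 37 °C. The endpoint was the lowest concentration without visible growth.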

[2] = tested on: Streptococcus pyogenes; assay: Minimal inhibitory concentration of compound against Streptococcus pyogenes C203; format: functional
Procedure, shortened: (§1)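 Streptococci were tested by 2-fold broth microdilution in Todd-Hewitt broth, with a final inoculum of about 10⁴ cfu/mL. After 18–24 h at 37 °C, MIC was read as the lowest concentration with no visible growth.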

[3] = tested on: Staphylococcus aureus; assay: Minimal inhibitory concentration of compound against Staphylococcus aureus Tour determined in iso-sensitest broth supplemented with 30% bovine serum and an inoculum of 10e4 cfu/mL
[4] = tested on: Staphylococcus epidermidis; assay: Minimal inhibitory concentration of compound against […] ATCC 12228; format: functional
[5] = tested on: Streptococcus pneumoniae; assay: Minimal inhibitory concentration of compound against Streptococcus pneumoniae UC41; format: functional; procedure, shortened: as §1
[6] = tested on: Staphylococcus aureus; assay: Minimal inhibitory concentration of compound against Staphylococcus aureus Tour in an inoculum of 10e6 cfu/mL; format: functional
Procedure, shortened: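 Twofold microtiter broth dilution in Iso-sensitest broth, with the inoculum raised to 10⁶ cfu/mL. After 18–24 h at 37 °C, MIC was read as the lowest concentration giving no visible growth.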

[7] = tested on: Staphylococcus aureus; assay: Minimal inhibitory concentration of compound against Staphylococcus aureus Tour; format: functional
Procedure, shortened: (§2)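 Broth MIC by 2-fold serial dilution in microtiter format, in Iso-sensitest broth, with a final inoculum of about 10⁴ cfu/mL. Plates were incubated 18–24 h at 37 °C. MIC was taken as the lowest concentration with no visible growth.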

[8] = Association constant for compound at 31 degree C was determined; format: ADME
Procedure, shortened: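 UV difference spectroscopy at 31 °C. Antibiotic at 25 μM in 10% methanol/0.02 M sodium citrate buffer, pH 5, sat in sample and reference cells (4-cm path). Ac-D-Ala-D-Ala was added from a 4 mM stock to the sample cell, with buffer added to the reference. The absorbance change was read at 282–285 nm. K_A came from Scatchard plots, with antibiotic concentration set by UV at 279 nm.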

[9] = tested on: Staphylococcus aureus; assay: Minimal inhibitory concentration of compound against Staphylococcus aureus; format: functional; procedure, shortened: as §2

Row | SMILES | MIC [1] [µg/mL] | MIC [2] [µg/mL] | MIC [3] [µg/mL] | MIC [4] [µg/mL] | MIC [5] [µg/mL] | MIC [6] [µg/mL] | MIC [7] [µg/mL] | KA [8] [M⁻¹] | MIC [9] [µg/mL]
1 | CC(=O)N[C@@H]1[C@H](O[C@@H]2c3ccc(c(Cl)c3)Oc3cc4cc(c3O)Oc3ccc(cc3Cl)C[C@H]3NC(=O)Cc5ccc(O)c(c5)Oc5cc(O)cc(c5)[C@H](NC3=O)C(=O)N[C@H]4C(=O)N[C@H]3C(=O)N[C@@H]2C(=O)N[C@H](C(=O)O)c2cc(O)cc(O[C@H]4O[C@H](CO)[C@@H](O)[C@@H](O)[C@@H]4O)c2-c2cc3ccc2O)O[C@@H](CO)[C@@H](O)[C@@H]1O | 4 (≈ 2.58 µM) | 4 (≈ 2.58 µM) | 16 (≈ 10.3 µM) | 1 (≈ 0.645 µM) | 4 (≈ 2.58 µM) | 8 (≈ 5.16 µM) | 2 (≈ 1.29 µM) | – | –
2 | CCCCCCCCCC(=O)N[C@@H]1[C@H](Oc2c3cc4cc2Oc2ccc(cc2Cl)[C@@H](O[C@@H]2O[C@@H](CO)[C@@H](O)[C@H](O)[C@@H]2NC(C)=O)[C@@H]2NC(=O)[C@H](NC(=O)[C@@H]4NC(=O)[C@H]4NC(=O)[C@@H](Cc5ccc(c(Cl)c5)O3)NC(=O)Cc3ccc(O)c(c3)Oc3cc(O)cc4c3)c3ccc(O)c(c3)-c3c(O[C@H]4O[C@H](CO)[C@@H](O)[C@@H](O)[C@@H]4O)cc(O)cc3[C@@H](C(=O)O)NC2=O)O[C@@H](CO)[C@@H](O)[C@@H]1O | 0.5 (≈ 0.268 µM) | 0.12 (≈ 0.0644 µM) | 8 (≈ 4.29 µM) | 0.12 (≈ 0.0644 µM) | 0.25 (≈ 0.134 µM) | 2 (≈ 1.07 µM) | – | 130000 | 0.5 (≈ 0.268 µM)
3 | CCCCCCCCCC(=O)N[C@@H]1[C@H](Oc2c3cc4cc2Oc2ccc(cc2Cl)[C@@H](O[C@@H]2O[C@@H](CO)[C@@H](O)[C@H](O)[C@@H]2NC(C)=O)[C@@H]2NC(=O)[C@H](NC(=O)[C@@H]4NC(=O)[C@H]4NC(=O)[C@@H](Cc5ccc(c(Cl)c5)O3)NC(=O)Cc3ccc(O)c(c3)Oc3cc(O)cc4c3)c3ccc(O)c(c3)-c3c(O[C@H]4O[C@H](CO)[C@@H](O)[C@@H](O)[C@@H]4O)cc(O)cc3[C@@H](C(=O)N(C)C)NC2=O)O[C@@H](CO)[C@@H](O)[C@@H]1O | 0.25 (≈ 0.132 µM) | 0.12 (≈ 0.0634 µM) | 4 (≈ 2.11 µM) | 0.12 (≈ 0.0634 µM) | 0.12 (≈ 0.0634 µM) | 1 (≈ 0.529 µM) | 0.12 (≈ 0.0634 µM) | 200000 | –

Second part, the compound after the results:

Row | MIC [1] [µg/mL] | MIC [2] [µg/mL] | MIC [3] [µg/mL] | MIC [4] [µg/mL] | MIC [5] [µg/mL] | MIC [6] [µg/mL] | MIC [7] [µg/mL] | KA [8] [M⁻¹] | MIC [9] [µg/mL] | SMILES
4 | 0.12 (≈ 0.0946 µM) | 0.12 (≈ 0.0946 µM) | 4 (≈ 3.15 µM) | 0.12 (≈ 0.0946 µM) | 0.2 (≈ 0.158 µM) | 0.12 (≈ 0.0946 µM) | 0.12 (≈ 0.0946 µM) | – | – | CN(C)CCCNC(=O)[C@H]1NC(=O)[C@H]2NC(=O)[C@H](NC(=O)[C@@H]3NC(=O)[C@H]4NC(=O)[C@@H](Cc5ccc(c(Cl)c5)Oc5cc3cc(c5O)Oc3ccc(cc3Cl)[C@H]2O)NC(=O)Cc2ccc(O)c(c2)Oc2cc(O)cc4c2)c2ccc(O)c(c2)-c2c(O)cc(O)cc21
5 | 8 (≈ 5.77 µM) | 8 (≈ 5.77 µM) | 16 (≈ 11.5 µM) | 1 (≈ 0.721 µM) | 2 (≈ 1.44 µM) | 2 (≈ 1.44 µM) | 2 (≈ 1.44 µM) | – | – | CC(=O)N[C@@H]1[C@H](O[C@@H]2c3ccc(c(Cl)c3)Oc3cc4cc(c3O)Oc3ccc(cc3Cl)C[C@H]3NC(=O)Cc5ccc(O)c(c5)Oc5cc(O)cc(c5)[C@H](NC3=O)C(=O)N[C@H]4C(=O)N[C@H]3C(=O)N[C@@H]2C(=O)N[C@H](C(=O)O)c2cc(O)cc(O)c2-c2cc3ccc2O)O[C@@H](CO)[C@@H](O)[C@@H]1O
6 | 0.25 (≈ 0.193 µM) | 0.12 (≈ 0.0929 µM) | 4 (≈ 3.1 µM) | 0.12 (≈ 0.0929 µM) | 0.12 (≈ 0.0929 µM) | 0.25 (≈ 0.193 µM) | 0.12 (≈ 0.0929 µM) | 22000 | – | O=C1Cc2ccc(O)c(c2)Oc2cc(O)cc(c2)[C@@H]2NC(=O)[C@@H](Cc3ccc(c(Cl)c3)Oc3cc4cc(c3O)Oc3ccc(cc3Cl)[C@@H](O)[C@@H]3NC(=O)[C@H](NC(=O)[C@@H]4NC2=O)c2ccc(O)c(c2)-c2c(O)cc(O)cc2[C@@H](C(=O)NC2CN4CCC2CC4)NC3=O)N1 (stereo partly drawn)
7 | 0.12 (≈ 0.1 µM) | 0.12 (≈ 0.1 µM) | 0.25 (≈ 0.209 µM) | 0.016 (≈ 0.0133 µM) | 0.12 (≈ 0.1 µM) | 0.12 (≈ 0.1 µM) | 0.06 (≈ 0.05 µM) | 180000 | – | N[C@H]1C(=O)N[C@@H]2Cc3ccc(c(Cl)c3)Oc3cc4cc(c3O)Oc3ccc(cc3Cl)[C@@H](O)[C@@H]3NC(=O)[C@H](NC(=O)[C@@H]4NC(=O)[C@@H](NC2=O)c2cc(O)cc(c2)Oc2cc1ccc2O)c1ccc(O)c(c1)-c1c(O)cc(O)cc1[C@@H](C(=O)O)NC3=O [TEICOPLANIN AGLYCON]
